Screening results deposited in PubChem by Broad Institute.
Compounds with a hit are over-represented: about 2.2% of the library has one in this group of screens.
C2C12 statin – protects C2C12 myotubes from simvastatin toxicity; ATP luminescence, 48 h; scaled: DMSO 0, geranylgeraniol control 100; rescue of ATP level, % at 7.49 µM; actives 0.78% (n = 330,000); AID 602340;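 active = mean ATP rescue above about 67%, or every replicate alone reaching that limit, limit read from the data, passing the limit was not always enough; inconclusive = no clear call, values can overlap the other calls; inactive = mean under the limit and some replicate under it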;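 note: myotubes were challenged with 10 µM simvastatin during compound exposure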
E-sel inducer – induces E-selectin expression in human endothelial cells; activation, % at 7.58 µM; P16581; HUVEC E-selectin immunofluorescence imaging; normalized: neutral wells 0, TNF-alpha wells 100; actives 0.37% (n = 260,000);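 active = mean E-selectin-positive cell signal at least 10% of the positive control, reached in at least 60% of replicates, without over 20% cell loss; inconclusive = no rule given, readout overlaps actives, possibly toxicity-flagged; inactive = the rest, including those meeting only one limit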
Target sequence (P16581 whole entry, looked up): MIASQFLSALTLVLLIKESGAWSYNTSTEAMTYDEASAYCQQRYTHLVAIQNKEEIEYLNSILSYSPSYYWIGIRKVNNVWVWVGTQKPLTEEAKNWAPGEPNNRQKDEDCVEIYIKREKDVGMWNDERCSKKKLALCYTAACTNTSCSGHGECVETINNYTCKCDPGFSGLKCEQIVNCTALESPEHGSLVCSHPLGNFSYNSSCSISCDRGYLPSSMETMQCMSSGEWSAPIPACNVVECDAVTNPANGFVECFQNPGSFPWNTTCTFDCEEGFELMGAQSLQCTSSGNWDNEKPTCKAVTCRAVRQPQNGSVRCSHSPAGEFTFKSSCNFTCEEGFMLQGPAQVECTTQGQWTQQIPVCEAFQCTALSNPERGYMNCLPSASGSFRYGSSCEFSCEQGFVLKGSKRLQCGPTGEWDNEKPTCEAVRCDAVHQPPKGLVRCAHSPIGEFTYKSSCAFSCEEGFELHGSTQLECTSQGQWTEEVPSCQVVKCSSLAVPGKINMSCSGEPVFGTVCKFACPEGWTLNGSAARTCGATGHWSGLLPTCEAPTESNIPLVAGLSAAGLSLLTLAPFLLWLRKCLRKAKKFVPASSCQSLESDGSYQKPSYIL
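Material: HUVEC primary endothelial cells; Amount: 3,000 cells per well; Dosing: single concentration; Medium: EGM-2 growth medium on 0.1% gelatin-coated wells; Read-out basis: percent E-selectin-positive cells; Signal: immunofluorescence imaging; Control set: TNF-alpha, DMSO.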
DENV2 CPE – protects cells from dengue virus 2 cytopathic effect. DENV2-infected cells, cytopathic effect rescue, plate reader. CPE inhibition, % at 9.99 µM. actives 1.7% (n = 350,000). AID 651640; in the data active = CPE inhibition above about 20%, passing the limit was not always enough; inconclusive = no clear call, values can overlap the other calls; tested in BHK-21 cells;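 note: 0% = median of neutral control wells and 100% = median of positive control wells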
An asterisk follows results filed as active; ? = inconclusive; · = no result shown; ! = not confirmed by another sample.

SMILES | C2C12 statin | E-sel inducer | DENV2 CPE
Cc1noc(C)c1NC(=O)NCC[C@H]1CC[C@@H](NC(=O)Cc2cccnc2)[C@@H](CO)O1 | 5 | 0 | ?
Cc1ccc(C)c(OCC(O)CN2CCC(C)CC2)c1C (centres undefined) | 111* | · | ·
O=S(=O)(c1ccccc1)N1CC[C@H]2[C@H](CO)Nc3ccc(-c4ccccc4F)cc3[C@H]21 | -5 | 1 | ·
O=C1c2ccccc2C(=O)N1CCC1=CCCCC1 | 122* | · | ·
CC1(OC(=O)CCc2ccccc2)C(=O)C=C2C=C(c3ccc(C#N)cc3)N(c3ccccc3)C=C2C1=O (centres undefined) | 1 | 2 | 41*
C[C@H]1CN([C@@H](C)CO)C(=O)c2cccc(NC(=O)Nc3ccc(F)cc3)c2O[C@@H]1CN(C)Cc1ccc(Oc2ccccc2)cc1 | -23 | 3 | -1
CCOc1cc(-c2sc(Nc3ccccc3)n[n+]2-c2ccc(F)cc2)ccc1OC | -4 | 0 | -5
O=C(Nc1ccccc1)N1CC(=O)N2[C@H](CO)[C@@H](c3ccc(C#CC4CCCC4)cc3)[C@@H]2C1 | · | 0 | 4
O=C(CSc1nc(=O)[nH]c2c1CCCC2)Nc1ccc(F)cc1F | 5 | · | 41*
C[C@H]1CN([C@@H](C)CO)C(=O)Cc2cc(NC(=O)Nc3cccc4ccccc34)ccc2O[C@H]1CN(C)C | 0 | 3 | -2
CN1[C@@H]2c3ccc(-c4ccc(F)cc4)c(=O)n3C[C@@H]2[C@@H](CO)[C@@H]1C(=O)NCCN1CCCCC1 | -7 | 0 | 13
O=S(=O)(c1cccc(F)c1)N1CC[C@@H]2[C@@H](CO)Nc3ccc(-c4cccc(F)c4)cc3[C@@H]21 | 20 | 1 | -17
CO[C@@H]1CN(C)C(=O)c2ccc(NC(=O)c3cc(C)on3)cc2OC[C@@H](C)N(C(=O)C2CC2)C[C@@H]1C | · | 0 | 6
Cc1ccc(S(=O)(=O)N2CCOCC2)cc1NC(=O)CN(C)CC(=O)Nc1cccc(F)c1 | -5 | 0 | 83*
O=C(CCNC(=O)N1CC(=O)Nc2ccccc21)Nc1ccc(Cl)cc1 | 3 | 0 | 0
COc1ccc2nc(NC(=O)c3ccc([N+](=O)[O-])o3)sc2c1 | 54 | 0 | 21*
CN1c2ccc(C3=CCCCC3)cc2[C@@H]2[C@@H](CCN2C(=O)NC2CCCC2)[C@H]1CO | · | 0 | ?
C[C@H](CO)N1C[C@H](C)[C@@H](CN(C)C(=O)C2CCCCC2)Oc2ncc(-c3cccc(F)c3)cc2C1=O | 3 | 1 | -3
C[C@H](CO)N1C[C@H](C)[C@H](CN(C)Cc2ccccc2)Oc2c(NS(=O)(=O)c3ccc(F)cc3)cccc2C1=O | 6 | 0 | 104*
O=C(N[C@@H]1C=C[C@@H](CC(=O)N2CCc3ccccc3C2)O[C@@H]1CO)C1CCC1 | 2 | 0 | 4
O=C(O)[C@]1(S(=O)(=O)c2ccccc2)C[C@@H]2ON=C(c3cccc(Br)c3)[C@@H]2C1 | -8 | · | 25*
COc1ccc(C(=O)N2C[C@H]3[C@@H](c4ccccc42)[C@@H](CO)N3C(=O)NC(C)C)cc1 | -8 | 0 | 14
Cc1ccc(F)cc1NC(=O)CCc1c(C)[nH]c(=O)c(C#N)c1C | -1 | 0 | 7
O=C(CCN1CCCCC1)N[C@H]1CC[C@@H](CCNC(=O)c2cc(Cl)cc(Cl)c2)O[C@@H]1CO | 1 | 0 | -3
C/C=C/c1ccc2c(c1)O[C@@H](CN(C)C(=O)c1ccc(F)cc1)[C@H](C)CN([C@H](C)CO)S2(=O)=O | -8 | 0 | -9
SMILES | C2C12 statin | E-sel inducer | DENV2 CPE
Cc1ccc(-n2nc3c(c2NC(=O)c2ccco2)CS(=O)C3)c(C)c1 (centres undefined) | · | 1 | 55*
C[C@@H]1CCCCO[C@@H](CN(C)S(=O)(=O)c2cccs2)[C@@H](C)CN([C@@H](C)CO)C(=O)c2cc(NS(=O)(=O)c3cn(C)cn3)ccc2O1 | · | · | -9
Cc1cc(C(=O)Nc2cccc3c2O[C@@H](CN(C)C(=O)NC(C)C)[C@H](C)CN([C@H](C)CO)C3=O)n(C)n1 | -2 | 0 | -5
CCOCCn1c(N2CCN(c3ccc(OC)cc3)CC2)nc2c1c(=O)[nH]c(=O)n2C | 103* | · | ·
CCS(=O)(=O)NCC[C@@H]1CC[C@@H](NC(=O)Nc2ccccc2)[C@H](CO)O1 | -10 | 0 | ·
Cc1cccc(NC(=O)c2onc3c2CCCC3)n1 | · | · | -11
CO[C@H]1CC[C@H]2CCN(C)C(=O)CCCN(C)C(=O)c3cc(C#N)ccc3OC[C@H]1O2 | 13 | 0 | -2
COc1ccccc1C(=O)Nc1ccc2c(c1)CN(Cc1cnc(C)s1)CC2 | · | 0 | 33*
O=C(C[C@H]1CC[C@@H]2[C@H](COC[C@H](O)CN2Cc2cccc(C(F)(F)F)c2)O1)NCc1ccc(F)cc1 | 10 | 0 | -11
C[C@H](CO)N1C[C@H](C)[C@@H](CN(C)C(=O)c2ccccc2)Oc2ncc(C#CC3CC3)cc2C1=O | 3 | 0 | -4
CC(CCc1ccc(O)cc1)NCCC(c1ccccc1)c1ccccc1 (centres undefined) | -16 | · | 0
Fc1ccc(NC(=S)Nc2ccc(F)c(Cl)c2)cc1Cl | 69* | · | ·
Cc1ccc([C@@H]2CC=C(C(=O)O)[C@H](c3ccc(Br)cc3)N2S(=O)(=O)c2ccccc2C)cc1 | 3 | -1 | 28*
COCC(=O)N1[C@@H]2c3ccc(/C=C/c4ccccc4)c(=O)n3C[C@H]1[C@H](CO)[C@H]2C(=O)N1CCOCC1 | 20 | 0 | 6
COCCNC(=O)COc1ncnc2ccc(Br)cc12 | 13 | · | ·
C[C@H]1CN([C@@H](C)CO)C(=O)c2cc(NC(=O)CCC(F)(F)F)ccc2O[C@H]1CN(C)Cc1ccc(C(=O)Nc2ccccc2N)cc1 | 15 | 1 | 10
C[C@@H]1CN([C@@H](C)CO)C(=O)Cc2cc(NS(=O)(=O)c3cn(C)cn3)ccc2O[C@H]1CN(C)Cc1ccc(C(=O)Nc2ccccc2N)cc1 | · | 0 | 107*
COc1ccc(NC(=O)N2CC[C@@H]3[C@H]2c2cc(-c4cccc(F)c4)ccc2N(C)[C@H]3CO)cc1 | 4 | 0 | ·
COc1ccc(-c2cc3ccccc3c(=O)o2)cc1 | · | 0 | 5
O=C(Nc1ccccc1)Nc1ccc2c(c1)[C@@H]1C[C@H](CC(=O)N3CCCCC3)O[C@@H](CO)[C@@H]1O2 | 9 | 0 | ?
COc1cccc(NC(=O)C2C3C=CC4(O3)C2C(=O)N(CCCN2CCC(C)CC2)C4C(=O)NC2CCCCC2)c1 (centres undefined) | · | 0 | -2
Cc1ccc(N2CC(C(=O)NC3=NCCS3)CC2=O)cc1C (centres undefined) | 13 | · | ·
C[C@H](CO)N1C[C@H](C)[C@H](CN(C)C(=O)c2ccccc2)Oc2cc(C3=CCCCC3)ccc2S1(=O)=O | -12 | 0 | 93*
